The text below walks through data of article PMC4851236 (Nature, 2016).

For series [1], the system named is TR146 cells. Nature of the series: Calcium flux. Type of series: cell-based, human. As to conditions: Fura-2, readings up to 3 h. Summed up:
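Confluent TR146 monolayers loaded for 1 h at 37°C/5% CO2 with Fura-2 (2.5 mM stock in Pluronic F-127/DMSO) plus probenecid in HEPES-buffered saline (2 mM CaCl2, 10 mM glucose, pH 7.4). Dye then replaced by saline. Baseline read for 10 min at excitation 340 nm/emission 520 nm. Peptides added at different concentrations. Cytosolic calcium expressed as a fluorescence ratio.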

Series [2] in a line: Impedance spectroscopy of tethered bilayer lipid membranes. The note with it: tBLMs, DOPC with or without cholesterol, 100 mM KCl, 5 mM HEPES, pH 7.0, room temperature. The gist of the method: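 tBLMs (10% tethering, 90% spacer lipids) were formed by solvent exchange from 3 mM lipid in ethanol, then buffered in 100 mM KCl, 5 mM HEPES, pH 7.0. Membranes were rinsed three times with buffer. Conductance and capacitance were recorded for 20 min before test peptide was injected at various concentrations, all at room temperature. Concentration-dependent conductance changes were averaged.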

Series [3] has as its system TR146 cells. Briefly: Cytokine determination in culture supernatants. The note with it: for Induction of cytokines (G-CSF) by peptide fragments: 15 µM, 24 h, individually or in combination. Format: cell-based, human.
Series [4] deals with TR146 cells. Nature of the series: Cell damage assay. Format: cell-based, human. As to conditions: for Induction of damage (LDH release): Ece1-I-VIII at 70 µM (Fig. 2b); for Damage of epithelial cells (LDH release) by peptide fragments: 70 µM, 24 h, individually or in combination. The gist of the method:
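Confluent TR146 cells serum-starved overnight, then exposed to test peptides for 24 h in serum-free DMEM. Culture supernatants assayed for lactate dehydrogenase activity with a colorimetric cytotoxicity kit. Activity quantified against a recombinant porcine LDH standard curve.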

Series [5] can be described thus: FRET intercalation into phospholipid liposomes. The note with it: phospholipid liposomes (DOPC with or without cholesterol), 100 mM KCl, 5 mM HEPES, pH 7.0. The gist of the method:
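Probe-dilution FRET assay. Phospholipid liposomes carried 1% (mol/mol) each of donor NBD-PE and acceptor rhodamine-PE. Lipids were dried from chloroform, taken up in 100 mM KCl, 5 mM HEPES, pH 7.0, and tip-sonicated. They then went through three 30 min cycles of 60°C heating and 4°C cooling and were held at 4°C for at least 12 h. After test peptide addition, intercalation was read as the rise in the donor (531 nm) to acceptor (593 nm) intensity ratio.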

Series [6] has as its system TR146 cells. Nature of the series: Transcription factor. Type of series: cell-based, human. The note with it: 3 h post-stimulation, sub-lytic concentrations. The gist of the method:
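Serum-starved TR146 cells treated for 3 h in serum-free DMEM. Nuclear proteins recovered by differential lysis. 5 µg nuclear extract assayed for c-Fos DNA binding by plate-based transcription factor ELISA. Results expressed as fold-change in A450nm relative to resting cells.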

The subject of series [7] is multiple human epithelial cell types. Nature of the series: Direct lysis of epithelial cells. Format: cell-based. The note with it: not shown.
Series [8] concerns TR146 cells. Briefly: Western blotting of phospho-MKP1 and c-Fos induction. Format: cell-based, human. The note with it: for Induction of p-MKP1 and c-Fos: serum-free DMEM, 2 h post-stimulation, Western blot, Ece1-I-VIII incubated at 1.5 – 70 µM (Fig. 2a: 1.5 µM); for Induction of p-MKP1 and c-Fos by peptide fragments: 15 µM, 2 h, individually or in combination. Summed up: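 Serum-starved TR146 cells treated for 2 h in serum-free DMEM, then lysed on ice for 30 min in modified RIPA buffer (pH 7.4) with protease and phosphatase inhibitors. 20 µg protein resolved on 12% SDS-PAGE and transferred to nitrocellulose. Blots probed for phospho-MKP1 and c-Fos (primary 1:1000, HRP secondary 1:10,000), detected by chemiluminescence. α-actin used as loading control.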

A further series deals with red blood cells. Nature of the series: Hemolysis of red blood cells. Format: cell-based. The note with it: not shown.
Series [9] deals with TR146 cells. Briefly: Whole cell patch clamp. The note with it: membrane potential −60 mV, room temperature. Type of series: cell-based, human. Summed up: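 TR146 cells cultured 48 h and recorded at 10–30% confluence while superfused with modified Krebs solution (pH 7.4). Pipettes 5–7 MΩ, filled with potassium acetate/KCl/HEPES/EGTA solution (free Ca2+ 40 nM). Current-voltage curves from 1 s steps, −100 to +50 mV. Treatments added to superfusate at final concentration, with vehicle controls and an ionomycin positive control. Cells analysed counted per condition.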

Series [10] in a line: Circular dichroism spectroscopy. Format: physicochemical. As to conditions: 15 µM peptide, 100 mM KCl, 5 mM HEPES, pH 7. Summed up:
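Peptide at 15 µM in 100 mM KCl, 5 mM HEPES, pH 7.0, in a 1.0 mm quartz cuvette, run at 25°C and 40°C. Spectra are the average of four scans, collected at 1 nm intervals with 2 nm bandwidth.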

A short description of another series: Planar lipid bilayers. The note with it: 5 mM HEPES, 100 mM KCl, pH 7.0, 37°C, Ece1-III62–93 0.125 µM (DOPC), Ece1-III62–92K 4 µM. The gist of the method:
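Montal-Mueller planar bilayers were bathed in 5 mM HEPES, 100 mM KCl, pH 7.0 (specific conductivity 17.2 mS/cm) at 37°C. Test peptide was added and membrane current was recorded for permeabilization events up to rupture.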

Entries after “also recorded” stand apart in the source; their conditions may differ.

Take “SIIGIIMGILGNIPQVIQIIMSIVKAFKGNKR [Ece1-III62–93]”: the “Calcium influx (intracellular calcium level)” value (“Calcium influx” for short) with TR146 cells [1] is reported as “associated with calcium influx”. Also, the “Permeabilization of tethered lipid membranes (conductance)” value (shortened to “Permeabilization”) in series [2] is on record as “enhanced in the presence of cholesterol”. In the series with TR146 cells [3] (24 h post-stimulation), the “Concentrations required to induce damage-associated cytokine IL-1α” value is 70 µM, the “Concentrations required to induce damage-associated cytokine IL-6” value was 70 µM, the “Concentrations sufficient to induce G-CSF” value was in the range of 1.5 to 15 µM and the “Concentrations sufficient to induce GM-CSF” value lay in the range of 1.5 to 15 µM. Besides, the Induction of cytokines result in the series on TR146 cells [3] (24 h post-stimulation, peptides 1.5 – 70 µM) was “induced”. For the same substance, in the series on TR146 cells [4] (24 h post-stimulation), the “Concentrations required to induce damage (LDH release)” value is on record as 70 µM and the “Induction of damage (LDH release)” value is reported as “induced”. Also, the “Intercalation into lipid membranes (FRET)” value in series [5] is on record as “able to efficiently intercalate; also recorded: slightly enhanced intercalation for pure DOPC”. The “Concentrations sufficient to induce c-Fos DNA binding” value with TR146 cells [6] lay within 1.5 to 15 µM. The “Direct lysis of multiple human epithelial cell types” value in [7] is recorded as “directly lyse multiple human epithelial cell types”. Moreover, the “Induction of p-MKP1 and c-Fos” value with TR146 cells [8] is on record as “induced”. Besides, the “Hemolysis of red blood cells” value with red blood cells was “induce hemolysis of red blood cells”. In addition, the “Evoked current in epithelial cells (patch clamp)” value with TR146 cells [9] is “causes an inward current”. Further, in series [10], the “Secondary structure by circular dichroism” value is “α-helical conformation”. Besides, the “Lesions induced in planar lipid membranes” value in the series “Planar lipid bilayers” was “heterogeneous and transient lesions leading finally to a rupture of the membrane”.

Take “Ece1-III62–85: N-terminal hydrophobic region of Ece1-III62–93”: the “Induction of cytokines (G-CSF) by peptide fragments” value in the series on TR146 cells [3] was “Neither”. For the same substance, in the series on TR146 cells [4], the “Damage of epithelial cells (LDH release) by peptide fragments” value is given as “Neither”. Moreover, the “Induction of p-MKP1 and c-Fos by peptide fragments” value in the series on TR146 cells [8] is on record as “Neither”.

Consider “SIIGIIMGILGNIPQVIQIIMSIVKAFKGNK [Ece1-III62–92K]”, for which the “Calcium influx” value in the series on TR146 cells [1] is “induces”. In addition, the “Permeabilization” value in [2] is “induces”. Further, in the series on TR146 cells [3] (24 h post-stimulation), the “Induction of G-CSF secretion” value is reported as “induces” and the “Induction of IL-1α secretion” value was “induces”. Further, the “Induction of damage (LDH release)” value in the series on TR146 cells [4] (24 h post-stimulation) is on record as “induces”. For the same substance, the “Intercalation into lipid membranes (FRET)” value in [5] is reported as “induces”. Also, the “Induction of p-MKP1 and c-Fos” value in the series on TR146 cells [8] is listed as “induces”. In addition, in series [10], the “Secondary structure by circular dichroism” value was “α-helical”. For the same substance, the “Lesions induced in planar lipid membranes” value in the series “Planar lipid bilayers” is “heterogeneous and transient lesions leading to membrane rupture”.

For “Ece1-III62–93AA: Ece1-III62–93 with C-terminal KR motif substituted to AA”, the “Calcium influx” value in the series with TR146 cells [1] was “significantly reduced”. In addition, the “Permeabilization” value in [2] is recorded as “significantly reduced”. In addition, the “Induction of G-CSF secretion” value with TR146 cells [3] (24 h post-stimulation) is listed as “still induced”. The “Induction of damage (LDH release)” value in the series with TR146 cells [4] (24 h post-stimulation) is recorded as “significantly reduced”. Besides, the “Intercalation into lipid membranes (FRET)” value in series [5] is reported as “did not affect membrane intercalation”. The “Induction of p-MKP1 and c-Fos” value in the series with TR146 cells [8] is “still induced”.

“Ece1-III86–93: C-terminal hydrophilic region of Ece1-III62–93 (KAFKGNKR; UniProt Q07730 86-93, looked up, fragment)”: the “Induction of cytokines (G-CSF) by peptide fragments” value with TR146 cells [3] is given as “Neither”. Further, the “Damage of epithelial cells (LDH release) by peptide fragments” value in the series with TR146 cells [4] is “Neither”. Moreover, the “Induction of p-MKP1 and c-Fos by peptide fragments” value in the series with TR146 cells [8] is recorded as “Neither”.
